Screening results as filed in PubChem.
Jurkat NFkB inh – inhibitors of induced NF-kB luciferase reporter, primary screen, TCR NF-kB activation inhibitor project, cell-based, luminescence, uHTS | AID 435003, 2010 | Jurkat, PMA/ionomycin-induced NF-kB luciferase reporter | 0.53% of 330,000 active | inhibition, % at 4 µM; in the data active = inhibition above about 50%
697 NFkB inh – inhibitors of PMA/ionomycin-induced NF-kB reporter, 697 cells, primary screen, B-cell NF-kB inhibitor project, cell-based, luminescence, uHTS; 697 B-cell NF-kB luciferase reporter, 16 h; inhibition, % at 4 µM; 0.33% of 330,000 active; AID 435022, 2010; in the data active = inhibition above about 35%
XBP1 UPR activ – activators of adaptive XBP1 UPR arm, primary screen, cell-based, CHO-XBP1 luciferase reporter, luminescence, uHTS. IRE1-XBP1 UPR activation; percent of tunicamycin response, DMSO as zero. activation, % at 20 µM. 0.33% of 330,000 active;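 active = versus positive control, 20 µM dose yields 30% or more activation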;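 also: 100% = tunicamycin at 10 µg/mL and 0% = DMSO only wells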
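Material: CHO cell line with stable XBP1 luciferase reporter; schedule: 16-18 h cell attachment at 37 °C, then 6 h compound exposure; signal: glow luminescence from Steady-Glo reagent; medium: serum-containing F12 medium, 10% FBS; benchmarks: tunicamycin 10 µg/mL and vehicle-only wells; read-out: percent activation relative to tunicamycin reference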
CHOP UPR activ – activators of apoptotic CHOP UPR arm, primary screen, cell-based, CHO-CHOP luciferase reporter, luminescence, uHTS. UPR activation; percent of tunicamycin response over DMSO baseline. activation, % at 10 µM. 0.34% of 330,000 active. AID 449763, 2010;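 active = at 10 µM dose, activation of 40% or more, normalized to positive control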;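 also: 100% = tunicamycin at 10 µg/mL and 0% = DMSO alone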
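Test system: CHO-CHOP cells, stable luciferase reporter of PERK-eIF2a-CHOP signalling | Quantity: 500 CHO-CHOP cells per well | Buffer or medium: F12 plus 10% serum | Compound dosing: 10 µM single point, 0.5% DMSO | Schedule: 6 h compound treatment, 37 °C | Signal: Luciferase luminescence | Control set: Tunicamycin high control, DMSO low control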
CHOP inh – inhibitors of CHOP promoter induction, primary screen, cell-based, unfolded protein response, luciferase reporter. AID 2732, 2010. 3.8% of 220,000 active. CHO-K1 CHOP-promoter luciferase, tunicamycin-induced, 15-18 h. inhibition, % at 10 µM;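 active = compounds that reduced the stress-induced luciferase reporter signal by more than about 70% of percent inhibition, limit read from the data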;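 also: 0% = tunicamycin plus vehicle and 100% = wells without tunicamycin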
* marks the source's active call; other numbers are inactive results; x = not tested or not shown. This excerpt belongs to a sample that is enriched for hits.

SMILES | Jurkat NFkB inh | 697 NFkB inh | XBP1 UPR activ | CHOP UPR activ | CHOP inh
Cc1ccc(CCc2nnc(SCC(=O)Nc3cccc(Cl)c3)n2-c2ccccc2)o1 | -8.3 | -3.2 | -1.1 | -1.0 | 84.9*
C=CCn1c(=O)c2ccccc2n2c(SCC(=O)NC)nnc12 | -5.6 | -12.8 | -3.7 | 1.7 | x
O=C(/C=C/c1cn(-c2ccccc2)nc1-c1ccccc1)Nc1ccc(C(=O)O)cc1 | -15.8 | -64.4 | 5.4 | 5.0 | 11.7
CCCCOC(=O)Nc1ccc(C(=O)OCCC)cc1 | -33.9 | -34.3 | 2.4 | 2.5 | 86.3*
C/C(=N\NC(=O)c1ccccc1NC(=O)c1ccc(Cl)cc1)c1ccncc1 | 18.7 | -27.1 | -6.1 | -9.2 | 72.2*
Cc1ccc(C(=O)n2c(N)nc3ccccc32)cc1 | 10.3 | -63.2 | -5.6 | -9.5 | 74.8*
COC(=O)CN1C(=O)N/C(=C/c2cc3c(cc2OC)OCO3)C1=O | 6.8 | 20.9 | 0.2 | -1.3 | 11.6
CC(C)c1nc(SCC(=O)N2CCN(c3ccccc3)CC2)c2c(=O)n(C)c(=O)n(C)c2n1 | 12.2 | -28.2 | 0.0 | 2.8 | 70.2*
O=C(COC(=O)C12CC3CC(CC(Br)(C3)C1)C2)Nc1cccc(S(=O)(=O)N2CCOCC2)c1 | -1.5 | -16.8 | -0.7 | 0.0 | x
O=C(O)C1=C[C@H](c2coc3ccccc3c2=O)C[C@H](OCc2ccc(CO)cc2)O1 | 10.4 | 13.9 | -1.7 | 2.0 | 5.8
CC(C)c1nc(SCC(=O)Nc2cccc(C(F)(F)F)c2)c2c(=O)n(C)c(=O)n(C)c2n1 | 2.7 | -30.1 | -5.0 | 1.0 | 70.3*
CCCCOc1ccc(C(=O)N2CCN(c3ncccn3)CC2)cc1 | 6.4 | -10.6 | -4.4 | -2.6 | x
COCCN(Cc1nc2ccccc2c(=O)[nH]1)C(=O)COc1ccccc1-c1ccccc1 | -5.7 | -1.3 | -2.0 | -0.5 | x
CC(=O)Nc1cccc(NC(=O)C(=O)NCC(c2ccco2)N2CCc3ccccc3C2)c1 (stereo not given) | 23.0 | 7.7 | -0.2 | 2.3 | x
CCN(CC)c1nc(Oc2ccc(C(=O)OC)cc2)nc(N2CCOCC2)n1 | -0.3 | -21.6 | -1.3 | 0.8 | 84.7*
C=CCN1C(=O)/C(=C2/Sc3ccc(OC)cc3N2C)SC1=Nc1ccccc1 | 7.0 | 6.2 | 10.3 | 1.2 | 74.1*
CCC(C)Oc1cc(-c2ccnc(Nc3cccc(Cl)c3)n2)ccn1 (stereo not given) | 26.9 | -53.8 | -6.2 | -2.3 | 93.0*
COc1ccccc1N(CC(=O)N/N=C(\C)c1ccc(F)cc1)S(=O)(=O)c1ccccc1 | 4.6 | 9.8 | 11.6 | 6.2 | x
CCNC(=O)[C@H]1O[C@@H](n2cnc3c(N)nc(NCCc4ccc(CCC(=O)O)cc4)nc32)C(O)[C@H]1O (stereo not given in full) | x | x | x | x | -15.6
COc1ccc(C(=O)/C=C/C(=O)N(CC(=O)NC2CCCCC2)Cc2ccccc2)c(O)c1 | x | x | x | x | 107.6*
COc1cc2[nH]c3c(=O)n(N)c(=O)[nH]c3c2cc1OC | -0.2 | 6.6 | -1.1 | 1.1 | x
Cc1c(C(=O)NCc2cccnc2)oc2ccc(S(=O)(=O)N3CCC4(CC3)OCCO4)cc12 | 10.2 | -16.2 | -1.5 | 2.5 | 1.7
COc1ccc(C2CC(O)(c3ccccc3)Oc3c(C)ccc(C)c32)cc1 (stereo not given) | -6.3 | -11.6 | 1.7 | 3.8 | 97.9*
O=C1c2cccc3c(N4CCCCC4)ccc(c23)C(=O)N1c1ccccn1 | 1.1 | -14.0 | -2.6 | 0.5 | 19.7
COc1ccc2ncc(OC(C)=O)cc2c1 | x | x | x | x | -0.6
SMILES | Jurkat NFkB inh | 697 NFkB inh | XBP1 UPR activ | CHOP UPR activ | CHOP inh
Cc1nn(C(=O)c2ccco2)c(C)c1Sc1ccc(Cl)cc1 | -6.9 | -17.1 | -2.0 | 3.6 | 72.7*
Cc1ccc(-c2nc(-c3cccnc3)no2)c(C)c1 | -113.5 | -148.7 | 0.8 | 3.0 | 73.4*
O=C(Cn1cnc2ccccc2c1=O)Nc1nnc(SCc2ccc(Cl)cc2)s1 | 4.0 | 23.7 | 0.0 | 0.0 | 85.9*
Cc1cc(=O)[nH]c(NN=C2CCC(C(C)(C)C)CC2)n1 (stereo not given) | -21.9 | 13.0 | -3.4 | 0.8 | 82.1*
c1ccc2c(c1)OCC(c1nnc3sc(-c4ccc5c(c4)OCO5)nn13)O2 (stereo not given) | -0.1 | 3.3 | 2.9 | 2.9 | 85.6*
O=C(C1CCN(S(=O)(=O)N2CCCCC2)CC1)N1CCCCC1 | 2.4 | 12.5 | -0.1 | 0.2 | 14.2
CC1CCN(S(=O)(=O)c2cc3c4c(c2)C(C)C(=O)N4CCC3)CC1 (stereo not given) | 8.5 | 5.1 | 0.8 | 0.2 | x
CCCCCc1nc2sc3c(c2c(=O)n1NC(=O)c1ccc([N+](=O)[O-])cc1)CC(C)(C)OC3 | 3.6 | 3.3 | -1.3 | 0.9 | 76.4*
O=C1/C(=C/c2cccc(Br)c2)SC(=S)N1/N=C/c1cc([N+](=O)[O-])ccc1O | 17.8 | 5.0 | 2.9 | 0.6 | 13.2
Cc1ccccc1N(CC(=O)N/N=C/c1ccc(F)cc1)C(=O)c1ccccc1 | 10.2 | -15.7 | -0.8 | 3.0 | 88.9*
CCn1c(SCC(=O)c2ccc3c(c2)Cc2ccccc2-3)nnc1-c1ccc(N)cc1 | -5.2 | -8.8 | -3.2 | -1.9 | 84.7*
N#Cc1cc2cc3c(cc2nc1SCC(=O)OC1CCCCC1)OCO3 | -20.7 | -22.4 | 0.9 | -0.3 | 79.4*
Cn1cc(S(=O)(=O)N2CCCC(C(=O)O)C2)cn1 (stereo not given) | -5.5 | -4.4 | -1.7 | 0.5 | 7.7
Cc1cccc(NS(=O)(=O)c2c(C)[nH]c(C)c2C(=O)N2CCCC2)c1 | 7.9 | 10.2 | -4.6 | 0.5 | x
COc1ccc(N2CCN(C(c3cccc(OC)c3OC)c3nnnn3C3CCCC3)CC2)cc1 (stereo not given) | 5.4 | 4.3 | 1.5 | 0.9 | 73.6*
CC(O)[C@@H](NC(=O)C1CCC(CNC(=O)[C@H](Cc2ccccc2)NC(=O)OC(C)(C)C)CC1)C(=O)O (stereo not given in full) | 11.9 | 4.2 | 2.5 | -1.0 | x
O=C(CSc1nnc(-c2cc3ccccc3cc2O)n1Cc1ccco1)c1ccc(F)cc1 | 15.5 | 1.6 | 1.1 | 1.3 | 84.5*
Cc1c(C(=O)NCCS(=O)(=O)N2CCN(c3ccccc3F)CC2)cccc1[N+](=O)[O-] | 17.2 | 3.9 | -5.5 | 0.4 | x
Fc1ccccc1COc1cccc(/C=N/n2cnnc2)c1 | -7.2 | -24.4 | -1.8 | -1.8 | 71.6*
S=C(NCCCc1ccccc1)Nc1ccccc1 | 12.4 | 8.7 | -2.1 | 1.6 | x
CNC(=S)N(CCCn1ccnc1)Cc1c(F)cccc1Cl | 15.2 | 10.3 | -2.1 | 2.0 | x
CN(C(=O)C1CCCN1S(=O)(=O)c1ccc(Cl)cc1)c1ccccc1 (stereo not given) | -3.8 | -0.4 | 0.9 | 1.7 | x
COc1cccc2c(Cl)c(CC=C(Cl)Cl)c(C)nc12 | -4.8 | 9.6 | 5.5 | 3.0 | 87.0*
COc1cccc(NC(=O)c2cc3cccc(OC)c3o/c2=N\O)c1 | -117.0 | -210.8 | 1.2 | 7.7 | x
Cc1c(C(=O)NCc2cccnc2)oc2ccc(S(=O)(=O)N3CC(C)CC(C)C3)cc12 (stereo not given) | 2.5 | 11.5 | 0.8 | -1.8 | 101.8*
